Bioassay records (PubChem)
Sampled rows, rich in hits. Any-hit rate of the full collection: about 3.1%.
KCNQ1 act: potentiators or activators of human KCNQ1 potassium channel; B-score at 10 µM; P51787; CHO-K1 KCNQ1, thallium flux FluxOR fluorescence; active compounds read high; actives 0.35% (n = 310,000);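 active means fluorescence ratio B-score, a plate-corrected score, at least three library SD, with initial intensity B-score within 5 SD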
Target sequence (P51787 whole entry, looked up): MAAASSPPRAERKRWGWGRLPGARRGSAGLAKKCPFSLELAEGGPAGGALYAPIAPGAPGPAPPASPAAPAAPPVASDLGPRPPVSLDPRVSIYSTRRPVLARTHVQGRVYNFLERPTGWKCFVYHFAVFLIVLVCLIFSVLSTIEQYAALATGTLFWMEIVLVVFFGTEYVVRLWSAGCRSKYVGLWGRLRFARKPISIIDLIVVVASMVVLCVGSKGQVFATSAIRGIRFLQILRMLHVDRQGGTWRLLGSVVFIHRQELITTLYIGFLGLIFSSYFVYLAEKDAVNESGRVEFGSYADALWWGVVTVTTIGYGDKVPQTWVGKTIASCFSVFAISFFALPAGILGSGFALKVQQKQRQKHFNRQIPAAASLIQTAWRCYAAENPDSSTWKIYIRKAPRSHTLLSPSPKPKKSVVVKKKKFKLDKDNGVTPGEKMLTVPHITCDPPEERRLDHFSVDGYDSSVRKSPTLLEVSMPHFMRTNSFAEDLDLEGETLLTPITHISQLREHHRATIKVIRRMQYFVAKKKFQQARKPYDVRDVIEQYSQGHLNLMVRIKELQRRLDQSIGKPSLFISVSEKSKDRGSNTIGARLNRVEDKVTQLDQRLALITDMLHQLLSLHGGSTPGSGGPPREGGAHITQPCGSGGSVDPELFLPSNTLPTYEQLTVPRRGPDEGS
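System: CHO-K1 cells stably expressing KCNQ1 / Medium: assay buffer for compound exposure, DMSO matched across wells / Reagent: thallium- and potassium-containing depolarizing buffer / Compound: one concentration, matched DMSO / Incubation: 20 min compound pretreatment at room temperature / Measured by: kinetic FluxOR fluorescence, 10 s baseline plus 110 s post-stimulus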
KCNK3 inh: human KCNK3 channel inhibition, primary screen | AID 602410 | O14649 | B-score at 10 µM | actives 0.84% (n = 340,000) | CHO-KCNK3 thallium flux, FluxOR fluorescence; active compounds read low;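 active means B-score under library mean minus 4 SD, starting fluorescence ratio at most library mean plus 5 SD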;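 further: more negative B-score means stronger inhibition of thallium flux through KCNK3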
hERG protect: shields human hERG channel from block by proarrhythmic agents | actives 0.51% (n = 310,000) | activation (rescue from dofetilide block), less the hit threshold, % at 10 µM | CHO-hERG, FluxOR thallium flux, dofetilide IC70 present;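 active means activation above the mean of controls blocked by dofetilide plus 5 SD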;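 further: thallium influx through hERG after potassium depolarization seen as dye fluorescence rise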
KCNK9 block: blocks the human KCNK9 two-pore domain potassium channel | B-score at 10 µM | HEK293 KCNK9, FluxOR thallium flux fluorescence; active compounds read low | actives 1.2% (n = 310,000) | Q9NPC2 | AID 488922;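 active means ratio B-score over 3 SD below the library mean, with starting fluorescence within 5 SD of its mean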;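 further: negative B-score means less thallium flux so channel inhibition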
KCNQ1 inh: human KCNQ1 channel inhibition; actives 1.3% (n = 310,000); B-score at 10 µM; AID 2642; CHO-K1 KCNQ1, FluxOR thallium flux fluorescence; active compounds read high; P51787;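 active means compounds whose thallium flux B-score, printed positive for inhibition, exceeds three library SD while starting fluorescence stays within three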;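 further: channel opened by potassium depolarization with thallium stimulus after 20 min compound exposure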
The depositor's hits bear a star; i = inactive; / = not tested or not shown.

SMILES	KCNQ1 act	KCNK3 inh	hERG protect	KCNK9 block	KCNQ1 inh
COc1ccc(C(CCNCc2ccc(OC(C)C)cc2)c2ccccc2OC)cc1 (configuration not stated)	i	i	-20	i	6*
CCOc1ccc(C(=O)NCC(=O)N2CCCC2)cc1	i	i	0	i	i
Cc1sc2nc(SCC(=O)c3cc(C)n(CC4CCCO4)c3C)n(C(C)C)c(=O)c2c1C (configuration not stated)	i	-8.8*	-5	i	i
COC(=O)c1ccccc1NC(=O)c1cn(-c2ccc(C)c(C)c2)c(=O)c2ccccc12	i	i	-5	i	8*
CCOC(=O)C1=C(O)/C(=C/c2ccc(OCC(=O)O)c(OC)c2)SC1=Nc1ccc(OCC)cc1	i	i	2	i	i
Cc1cc(O)c(C(=O)Cc2csc(C)n2)c(O)c1	i	i	-17	i	i
CC1(C)CN(C(=S)Nc2ccc(F)cc2F)C1=O	i	i	-6	i	i
CC(C)(C)NC(=O)CSc1nnc(-c2ccco2)n1Cc1ccco1	i	i	4.9*	i	i
Cc1ccc(-c2nnn(CC(=O)N(Cc3ccco3)C(C(=O)NC(C)(C)C)c3cccs3)n2)o1 (configuration not stated)	i	i	-13	i	i
COc1ccc(Cc2nc3ccc(C(=O)NCCc4cccc(C)n4)cc3o2)cc1	i	i	-12	i	i
O=P(Cc1ccccc1)(c1ccccc1)c1ccccc1	i	i	-7	i	i
COc1ccc(CC(=O)Nc2ccc(-c3ccc4nnc(C)n4n3)cc2)cc1OC	i	i	-4	i	i
O=C(NCC(c1ccco1)N1CCc2ccccc2C1)C(=O)Nc1ccccc1 (configuration not stated)	i	i	-3	i	i
O=C(Cc1ccc([N+](=O)[O-])cc1)NNC(=O)c1ccc2c(c1)OCO2	i	i	-8	i	i
CCOC(=O)c1sc(NC(=O)Nc2ccccc2)cc1C	i	i	-18	i	6*
CCOC(=O)c1sc(=S)n(C)c1NC(=O)c1ccc(C(C)(C)C)cc1	i	i	-10	i	11*
O=C(Oc1ccc2c(=O)c(Oc3ccc4ccccc4c3)coc2c1)c1cncc(Br)c1	i	i	11*	i	i
O=C(COc1ccc(Br)cc1Br)NC(=S)N1CCCc2ccccc21	i	i	6.8*	i	i
O=C(NC(=S)Nc1ccccc1N1CCOCC1)c1sc2ccccc2c1Cl	13*	i	-7	i	i
CCOC(=O)c1c(NC(=O)CSc2nnc(-c3ccco3)o2)sc(C)c1C	i	i	-5	i	i
O=C1C=C(Nc2cccc(Cl)c2)CC(c2ccco2)C1 (configuration not stated)	i	i	3	i	i
COc1cc(/C=C/c2noc(-c3ccccc3O)n2)cc(OC)c1OC	i	i	-1	i	i
CC(C)(C)c1ccc(-c2nnc(SCC(=O)Nc3sc4c(c3C#N)CCCC4)o2)cc1	i	i	-5	i	i
C[C@H](CO)N1C[C@H](C)[C@@H](CN(C)Cc2ccc(Cl)c(Cl)c2)Oc2c(NS(=O)(=O)c3cn(C)cn3)cccc2C1=O	/	i	/	/	/
COC(=O)c1ccc(/C=C/c2ccc3cccc(OC)c3n2)cc1	i	i	44*	i	i
SMILES	KCNQ1 act	KCNK3 inh	hERG protect	KCNK9 block	KCNQ1 inh
CCOC(=O)CNC(=O)Nc1ccccc1C(=O)OC	i	i	-7	i	i
O=[N+]([O-])c1ccc2nc(-c3ccccc3)[nH]c2c1	i	i	-7	i	i
COC(=O)Nc1ccc(S(=O)(=O)NC2CCCCC2)cc1	i	i	-10	i	i
COc1ccccc1NC(=O)N1CCCC1C(=O)NCCc1ccccc1 (configuration not stated)	i	i	-6	i	i
CCOC(=O)C(NC(=O)c1ccccc1Cl)(Nc1ccc(C)c(C)c1)C(F)(F)F (configuration not stated)	i	i	-10	i	i
Cc1ccc(N2C(=O)c3cccc4c(N5CCN(C)CC5)ccc(c34)C2=O)c2cccnc12	i	/	-21	i	9*
NC(=O)CC(NC(=O)c1ccccc1)c1ccc(N2CCC(Cc3ccccc3)CC2)c([N+](=O)[O-])c1 (configuration not stated)	i	i	-17	-6.8*	i
CCOC(=O)N/N=C/c1c(C)nn(-c2ccccc2Cl)c1Cl	i	i	1	-8.1*	i
O=C(NC(=S)N1CCc2ccccc21)c1ccccc1Br	45*	i	52*	i	i
CCCCCc1cc(OC)cc2c1C(=O)OC(C)(C)O2	/	-11*	/	/	/
COc1ccc(-c2c[n+]3c4n2CCCCC4=C(c2ccccc2)C3)cc1	i	i	-33	i	7*
COc1cccc(C(C)NC(=O)Nc2cccc(C(F)(F)F)c2)c1 (configuration not stated)	i	i	-7	-6.8*	i
CC(C)(C)OC(=O)NCCCCCNC(=O)c1[nH]cnc1C(=O)N[C@@H](Cc1ccccc1)C(=O)OCc1ccccc1	i	i	-11	i	9*
CC(C)(C)OC(=O)NCCCC[C@H](NC(=O)c1nc[nH]c1C(=O)N1CCc2ccccc2C1)C(=O)OC(C)(C)C	i	i	-12	i	i
Cc1cc(C)n(/C(=C\N(C)C)C(=O)c2ccc(Cl)cc2)n1	i	i	5.6*	i	i
CCOC(=O)CS(=O)(=O)c1nc(-c2ccc(F)cc2)cc(C(F)(F)F)n1	9*	i	-26	i	i
CC(C)(C)C1(O)CC(C(F)(F)F)=NN1C(=O)Cc1ccc([N+](=O)[O-])cc1 (configuration not stated)	12*	i	-2	i	i
CS(=O)(=O)N(CCc1ccccc1)CC(=O)Nc1ccc2c(c1)OCO2	i	i	-8	-7.9*	i
Cc1ccc(Oc2ccccc2/C=C2\SC(=O)N(C)C2=O)cc1	i	i	-14	i	6*
CCOc1ccccc1NC(=S)NCCc1ccccc1	i	i	-15	i	i
COc1ccc(C(=O)COC(=O)CCN2C(=O)C3C4C=CC(C5CC45)C3C2=O)cc1 (configuration not stated)	i	i	-16	i	i
O=C(O)c1ccc(NC(=O)C2C3CCC(O3)C2C(=O)O)cc1 (configuration not stated)	i	i	-5	i	i
Cc1ccc(S(=O)(=O)N(Cc2ccc(F)cc2)Cc2ccco2)cc1	i	i	-6	i	6*
CC(C)(C)C(=O)NC(=S)NNC(=O)c1ccc(-c2ccccc2)cc1	66*	i	6.3*	i	i
CCN1C(=O)[C@H]2[C@@H](c3ccc(-c4ccc(F)cc4)c(OC)c3)N[C@@](CC(C)C)(C(=O)OC)[C@H]2C1=O	i	/	-14	-12*	i
CC[C@H]1CC2CN3CCc4c([nH]c5c([C@H]6C[C@H]7[C@H](CC)CN(C)[C@@H](Cc8c6[nH]c6ccccc86)[C@H]7C(=O)OC)c(OC)ccc45)C(C(=O)OC)(C2)C13	i	/	-5	i	i
CN(C)c1ccc(N=Nc2ccccc2C(=O)OCC(=O)Nc2ccccc2C(F)(F)F)cc1	i	i	-12	i	6*
COCCN(CCOC)Cc1c(O)ccc2c1O/C(=C\c1ccco1)C2=O	i	i	-26	i	11*
